Measurements collected from several papers.
Observed: cell growth or viability

CC(C)(C)c1cnc(CSc2cnc(NC(=O)C3CCN(CCCCCSc4cccc5c4CN(C4CCC(=O)NC4=O)C5=O)CC3)s2)o1 (stereo not shown)  viability (HH; CCK-8; 0.5 µM): 0%
CC(=NNC(=O)COc1ccc2c(C)c(Cc3ccccc3)c(=O)oc2c1C)c1ccc(Br)cc1  viability (HepG2; MTT; 0.2 µg/mL): 62.9%
CC(C)(C)c1cnc(CSc2cnc(NC(=O)C3CCN(C(=O)CCCSc4cccc5c4C(=O)N(C4CCC(=O)NC4=O)C5=O)CC3)s2)o1 (stereo not shown)  viability (HH; CCK-8; 1 µM): 8.16%
CC(=NNC(=O)c1ccccc1Cl)c1ccc(Nc2nnc(-c3ccc(Cl)cc3)c3ccccc23)cc1  viability (HepG2; MTT; 0.625 µM; 24 h): 28.3%
CC(C)(C)c1cnc(CSc2cnc(NC(=O)C3CCN(CCCCSc4cccc5c4C(=O)N(C4CCC(=O)NC4=O)C5=O)CC3)s2)o1 (stereo not shown)  viability (HH; CCK-8; 0.2 µM): 1.85%
CCOC(=O)c1nn(-c2cccc(Cl)c2)/c(=N/N=C(\C)c2ccc(NC(=O)c3ccccc3)cc2)s1  viability (HepG2; MTT; 2.5 µM): 2.82%
S=C(Nc1ccccc1)Nc1ccc(Oc2nnc(-c3ccc(Cl)cc3)c3ccccc23)cc1  viability (HepG2; MTT; 2.5 µM; 24 h): 18%
CCOC(=O)c1nn(-c2cccc(Cl)c2)/c(=N/N=C(\C)c2ccc(NC(=O)c3ccc(Cl)cc3)cc2)s1  viability (HepG2; MTT; 0.312 µM): 3.13%
CC(=NNC(=S)Nc1ccccc1)c1ccc(Nc2nnc(-c3ccc(Cl)cc3)c3ccccc23)cc1  viability (HepG2; MTT; 0.625 µM; 24 h): 79.5%
CC(=O)Nc1ccc(/C(C)=N/N=c2\sc(C(C)=O)nn2-c2ccc(C)cc2)cc1  viability (HepG2; MTT; 0.625 µM): 99.8%
CC(C)(C)c1cnc(CSc2cnc(NC(=O)C3CCN(CCCCCCCCSc4cccc5c4CN(C4CCC(=O)NC4=O)C5=O)CC3)s2)o1 (stereo not shown)  viability (HH; CCK-8; 0.25 µM): 0%
O=C(C=Cc1ccccc1)Nc1ccc(Oc2nnc(-c3ccc(Cl)cc3)c3ccccc23)cc1  viability (HepG2; MTT; 0.625 µM; 24 h): 78.5%
CC(=O)c1nn(-c2ccc(C)cc2)/c(=N/N=C(\C)c2ccc(NC(=O)c3ccccc3)cc2)s1  viability (HepG2; MTT; 78 nM): 73.6%
CC(=NNC(=O)c1ccncc1)c1ccc(Nc2nnc(-c3ccc(Cl)cc3)c3ccccc23)cc1  viability (HepG2; MTT; 1.25 µM; 24 h): 5.31%
CC(=O)c1nn(-c2ccccc2Cl)/c(=N/N=C(\C)c2ccc(NC(=O)c3ccccc3)cc2)s1  viability (HepG2; MTT; 0.312 µM): 6.13%
CC(C)(C)c1cnc(CSc2cnc(NC(=O)C3CCN(CCCCCCCCSc4cccc5c4C(=O)N(C4CCC(=O)NC4=O)C5=O)CC3)s2)o1 (stereo not shown)  viability (HH; CCK-8; 1 nM): 99.5%
